Reference: publication PMC12765261 (Journal of Pharmaceutical Analysis, 2025)
Counter-ions that a name gives are not always drawn.

Experiments:
[1] = Hygroscopicity test; assay type: physicochemical; details: 25 °C/80% RH for 24 h
In short: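 Co-amorphous samples were held at 25 °C/80% RH for 24 h, and percentage weight gain was calculated, n = 3. Pharmacopeial criteria were applied: a gain above 2% but below 15% counts as hygroscopic.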

[2] = Stability experiments; assay type: physicochemical; details: 75% RH for 5 and 10 days
[3] = system: GLUT4 expression in H9c2 cells; assay: GLUT4 immunofluorescence; assay type: cell-based; details: 2 h pre-treatment before HGHI incubation
In short: (§1)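 Before the high-glucose/high-insulin step (30 mM glucose, 5 μM insulin, 30 h), cells were pre-treated for 2 h with the PI3K inhibitor LY294002 or the AMPK inhibitor dorsomorphin. They then received test compounds at varying concentrations for 24 h. GLUT4 was immunostained with a rabbit polyclonal primary and a fluorescein-conjugated secondary, with DAPI for nuclei. Cells were imaged by confocal microscopy and GLUT4 signal was quantified.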

[4] = system: GLUT4 expression in HepG2 cells; assay: GLUT4 immunofluorescence; assay type: cell-based; details: 2 h pre-treatment before HGHI incubation
In short: as §1

[5] = system: H9c2 cells; assay: Cytotoxicity, MTT assay under HGHI conditions; assay type: cell-based; details: 24 h
In short: (§2)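 Cell lines were kept in DMEM (25 mM glucose, 10% FBS, 1% penicillin/streptomycin) at 37 °C and 5% CO2. Insulin resistance was induced with 30 mM glucose plus 5 μM insulin for 30 h. Cells were then exposed for 24 h under these conditions to a range of concentrations of the single components, a physical mixture or the co-amorphous system. Viability was read by MTT, n = 3, mean ± SD.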

[6] = system: HepG2 cells; assay: Cytotoxicity, MTT assay under HGHI conditions; assay type: cell-based; details: 24 h
In short: as §2

SMILES | Percentage of weight gain (hygroscopicity) [1] [%] | Phase stability under high humidity (XRD) [2] | Effect of inhibitor on GLUT4 fluorescence induced by COA-I [3] | Effect of inhibitor on GLUT4 fluorescence induced by COA-I [4] | Concentrations showing cytotoxicity [5] | Concentrations showing cytotoxicity [6]
CCOc1ccc(Cc2cc([C@@H]3O[C@H](CO)[C@@H](O)[C@H](O)[C@H]3O)ccc2Cl)cc1 [DAP, Dapagliflozin] | 5.36 | remained amorphous |  |  |  | 
O=c1cc(N2CCOCC2)oc2c(-c3ccccc3)cccc12 [LY294002] |  |  | attenuated | attenuated |  | 
CCc1ccc(CCOc2ccc(CC3SC(=O)NC3=O)cc2)nc1 (stereo not drawn) [PIO, Pioglitazone] | 0.86 |  |  |  | higher than 10 μM | higher than 10 μM
c1cc(-c2cnn3cc(-c4ccc(OCCN5CCCCC5)cc4)cnc23)ccn1 [compound C, dorsomorphin (compound C) dihydrochloride] |  |  | attenuated | attenuated |  | 
